From ChEMBL document CHEMBL1128579, “The role of charge in polyamine analogue recognition” (J Med Chem, 1995)

How the values were obtained:
[1] = Titrimetrically measured pKa2 value of the compound; type: physicochemical; settings: read-out: pKa2
How it was run: (§1)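 pKa values determined by titration; relative abundance of each ionic species then calculated for pH 7.4.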

[2] = Titrimetrically measured pKa1 value of the compound; type: physicochemical; settings: read-out: pKa1; how it was run: as §1
L1210 [3] = assay: Impact (100 uM) on polyamine(Spd) pools in L1210 cells, expressed relative to untreated controls (control = 100%).; type: functional, Mus musculus
How it was run: (§2)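 Logarithmic-phase murine L1210 cells grown 48 h with analogue at the stated concentration. Cells washed twice in cold RPMI-1640 and extracted with 0.6 N perchloric acid; supernatants held at -20 °C, then analysed by HPLC. Put, Spd and Spm given relative to untreated controls (100%); intracellular analogue given as pmol/10^6 cells.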

[4] = Titrimetrically measured pKa3 value of the compound; type: physicochemical; settings: read-out: pKa3; how it was run: as §1
L1210 [5] = assay: Concentration inhibiting radiolabeled spermidine transport in L1210 cells.; type: functional, cell-based, Mus musculus
How it was run: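 Competition with [3H]- or [14C]spermidine uptake into L1210 leukemia cells. Cells incubated 20 min at 37 °C in RPMI-1640 with 1, 2, 4, 6, 8 and 10 μM radiolabeled SPD, alone or plus 10, 25 or 50 μM analogue. Cells pelleted at 0–4 °C, washed with cold medium containing 1 μM SPD, NaOH-dissolved, then scintillation counted. Ki taken from Lineweaver–Burk plots as simple competitive inhibition.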

[6] = target: T1, Ornithine decarboxylase (Mus musculus) (UniProt P00860); assay: Impact on polyamine biosynthetic enzyme, Ornithine decarboxylase in L1210 cells treated with the compound for 4 hr.; type: cell-based; set-up: concentration or dose not given beside the values
T1 sequence (whole entry): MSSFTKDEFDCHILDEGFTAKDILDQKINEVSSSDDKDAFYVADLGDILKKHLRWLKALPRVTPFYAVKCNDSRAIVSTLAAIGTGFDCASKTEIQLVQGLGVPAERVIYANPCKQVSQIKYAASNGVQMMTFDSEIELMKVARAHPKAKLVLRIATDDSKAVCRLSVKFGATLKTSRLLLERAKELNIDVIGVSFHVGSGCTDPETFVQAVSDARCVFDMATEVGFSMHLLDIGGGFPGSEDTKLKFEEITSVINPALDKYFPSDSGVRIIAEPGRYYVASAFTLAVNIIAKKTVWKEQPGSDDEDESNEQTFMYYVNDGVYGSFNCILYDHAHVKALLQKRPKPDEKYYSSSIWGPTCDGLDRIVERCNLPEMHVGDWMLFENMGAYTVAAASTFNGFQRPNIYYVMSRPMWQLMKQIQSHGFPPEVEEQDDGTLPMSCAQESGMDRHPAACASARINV
How it was run: (§3)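 L1210 cells treated with analogue: 4 h for ODC, 6 h for AdoMetDC, 48 h for SSAT. ODC and AdoMetDC measured as 14CO2 released from [14C]carboxyl-labeled L-ornithine or S-adenosyl-L-methionine. SSAT measured as [14C]acetylspermidine formed from SPD and [14C]acetyl-CoA. Triplicate runs, each with untreated and positive controls (10 μM DENSPM for ODC and AdoMetDC). Activity given as % of untreated control.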

L1210 [7] = assay: Inhibitory concentration against L1210 cells on 96 hr incubation.; type: functional, cell-based; settings: Mus musculus, L1210, 96 h
How it was run: (§4)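 Murine L1210 leukemia cells in suspension in RPMI-1640 with 10% NuSerum, HEPES-MOPS and 1 mM aminoguanidine, 37 °C, 5% CO2. Log-phase cultures at (0.5-1.0) × 10^5 cells/mL treated with filtered aqueous analogue for 48 h, then reseeded and grown a further 48 h. Cells counted by Coulter counter. IC50 is the concentration giving 50% of control growth, corrected for initial inoculum.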

L1210 [8] = assay: Impact (100 uM) on polyamine(Put) pools in L1210 cells, expressed relative to untreated controls (control = 100%).; type: functional, Mus musculus; how it was run: as §2
[9] = target: Spermidine/spermine N(1)-acetyltransferase (SAT) (Mus musculus) (UniProt Q6P8J2+P48026); assay: Impact on polyamine biosynthetic enzyme Spermidine N-acetyl-transferase in L1210 cells treated with the compound for 48 hr.; type: cell-based; set-up: concentration or dose not given beside the values; how it was run: as §3
[10] = Titrimetrically measured pKa4 value of the compound; type: physicochemical; settings: read-out: pKa4; how it was run: as §1
L1210 [11] = assay: Impact on polyamine biosynthetic enzyme, S-adenosyl-L-methionine decarboxylase in L1210 cells treated with the compound for 6 hr.; type: cell-based; set-up: concentration or dose not given beside the values; how it was run: as §3
L1210 [12] = assay: Impact (100 uM) on polyamine(Spm) pools in L1210 cells, expressed relative to untreated controls (control = 100%).; type: functional, Mus musculus; how it was run: as §2
L1210 [13] = assay: Inhibitory concentration against L1210 cells on 96h incubation.; type: functional, cell-based; settings: Mus musculus, L1210, 96 h; how it was run: as §4
L1210 [14] = assay: Level (100 uM) in L1210 cells.; type: functional, Mus musculus; how it was run: as §2
L1210 [15] = assay: Impact (30 uM) on polyamine(Spd) pools in L1210 cells, expressed relative to untreated controls (control = 100%).; type: functional, Mus musculus; how it was run: as §2
L1210 [16] = assay: Impact (30 uM) on polyamine(Spm) pools in L1210 cells, expressed relative to untreated controls (control = 100%).; type: functional, Mus musculus; how it was run: as §2
L1210 [17] = assay: Impact (30 uM) on polyamine(Put) pools in L1210 cells, expressed relative to untreated controls (control = 100%).; type: functional, Mus musculus; how it was run: as §2
L1210 [18] = assay: Level (30 uM) in L1210 cells.; type: functional, Mus musculus; how it was run: as §2
L1210 [19] = assay: Impact (2 uM) on polyamine(Spd) pools in L1210 cells, expressed relative to untreated controls (control = 100%).; type: functional, Mus musculus; how it was run: as §2
L1210 [20] = assay: Impact (2 uM) on polyamine(Spm) pools in L1210 cells, expressed relative to untreated controls (control = 100%).; type: functional, Mus musculus; how it was run: as §2
L1210 [21] = assay: Level (2 uM) in L1210 cells.; type: functional, Mus musculus; how it was run: as §2
L1210 [22] = assay: Impact (2 uM) on polyamine(Put) pools in L1210 cells, expressed relative to untreated controls (control = 100%).; type: functional, Mus musculus; how it was run: as §2

Sequence of Spermidine/spermine N(1)-acetyltransferase (SAT) (Mus musculus) (P48026 whole entry, looked up): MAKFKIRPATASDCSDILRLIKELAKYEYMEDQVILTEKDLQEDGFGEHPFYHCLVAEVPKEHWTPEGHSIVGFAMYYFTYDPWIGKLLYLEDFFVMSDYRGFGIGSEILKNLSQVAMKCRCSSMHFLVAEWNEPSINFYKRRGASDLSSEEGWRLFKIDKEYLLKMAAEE
Sequence of Spermidine/spermine N(1)-acetyltransferase (SAT) (Mus musculus) (Q6P8J2 whole entry, looked up): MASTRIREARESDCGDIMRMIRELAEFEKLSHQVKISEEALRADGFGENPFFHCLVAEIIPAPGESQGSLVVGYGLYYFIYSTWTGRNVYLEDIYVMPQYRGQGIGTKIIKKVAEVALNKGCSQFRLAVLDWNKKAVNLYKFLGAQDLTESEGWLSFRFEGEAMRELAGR

| pKa [1] | pKa [2] | pKa [4] | Control [6] [%] | IC50 (L1210 [7]) [µM] | Control [9] [%] | pKa [10] | IC50 (L1210 [13]) [µM] | Structure (SMILES) | Polyamine pools (L1210 [3]) [%] | Ki (L1210 [5]) [µM] | Polyamine pools (L1210 [8]) [%] | Control (L1210 [11]) [%] | Polyamine pools (L1210 [12]) [%] | further results |
| --- | --- | --- | --- | --- | --- | --- | --- | --- | --- | --- | --- | --- | --- | --- |
| 7.64 | 9.23 | 4.43 | 90 | 80 | 87 | 3.77 | – | c1cc(CNCCCCNCc2ccncc2)ccn1 | 95 | > 500 | 87 | 100 | 99 | – |
| 10.1 | 10.9 | 8.82 | – | – | – | 7.95 | – | NCCCNCCCCNCCCN [SPERMINE] | – | – | – | – | – | – |
| 10.7 | 10.9 | 9.43 | 6 | 0.1 | 325 | 8.45 | – | C(CCNCC1CCNCC1)CNCC1CCNCC1 | – | 4.9 | – | 39 | – | Polyamine pools (L1210 [19]): 5%; Polyamine pools (L1210 [20]): 50%; Analogue level (L1210 [21]): 2518 pM (10e6*cells)-1; Polyamine pools (L1210 [22]): 0% |

Further lines, the molecule ahead of its results:

| Structure (SMILES) | pKa [1] | pKa [2] | pKa [4] | Control [6] [%] | IC50 (L1210 [7]) [µM] | Control [9] [%] | pKa [10] | IC50 (L1210 [13]) [µM] | Polyamine pools (L1210 [3]) [%] | Ki (L1210 [5]) [µM] | Polyamine pools (L1210 [8]) [%] | Control (L1210 [11]) [%] | Polyamine pools (L1210 [12]) [%] | further results |
| --- | --- | --- | --- | --- | --- | --- | --- | --- | --- | --- | --- | --- | --- | --- |
| FC(F)(F)CNCCCNCCCCNCCCNCC(F)(F)F | 9.41 | 10.5 | 4.81 | 100 | – | 97 | 4.09 | > 100 | 103 | 285 | 103 | 100 | 108 | Analogue level (L1210 [14]): <20 pM (10e6*cells)-1 |
| c1cc(CCNCCCCNCCc2ccncc2)ccn1 | 8.85 | 9.81 | 5.69 | 100 | > 100 | 140 | 4.93 | – | 85 | > 500 | 124 | 100 | 96 | – |
| CCNCCCNCCCCNCCCNCC [BIS(ETHYL)SPERMINE] | – | – | – | 3 | – | 460 | – | 0.2 | – | – | – | 28 | – | Polyamine pools (L1210 [15]): 0%; Polyamine pools (L1210 [16]): 22%; Polyamine pools (L1210 [17]): 0%; Analogue level (L1210 [18]): 1780 pM (10e6*cells)-1 |
